The record followed here is ChEMBL document CHEMBL3244353, “Antiallergy activity of substituted 11-oxo-11 H-pyrido[2,1-b]quinazoline-8-carboxylic acids” (J Med Chem, 1979).

Active and inactive are the calls of the source. No cut-off for these calls is given here.

The subject of experiment [1] is Rattus norvegicus. Briefly: Antiallergic activity in po dosed rat assessed as inhibition of ovalbumin-induced passive cutaneous anaphylaxis. In kind it is functional. The settings on record: for ED50: read-out: ID50 (the source's name). Summed up: (§1)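 Passive cutaneous anaphylaxis in rats sensitized intradermally with antiserum 48 h before iv challenge with 1 mg ovalbumin plus 0.25% Evans Blue. Drug was suspended in 1% gum tragacanth in saline and given orally 10-15 min before antigen. Spot diameter was read on reflected dorsal skin. Percent inhibition was taken against the extrapolated base value. Groups of five; ID50 in mg/kg.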

Experiment [2] deals with Rattus norvegicus. Briefly: Antiallergic activity in po dosed rat allergic bronchoconstriction model assessed as survival from death by bronchoconstriction administered 15 to 30 mins prior to ovalbumin challenge measured after 10 mins. In kind it is functional. The settings on record: read-out: ID50 (the source's name). The essentials:
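Rats immunized im with 1 mg ovalbumin on alumina in the nuchal region, three times on alternate days. On day 8, 9 or 10 they were anaesthetised (pentobarbital 60 mg/kg ip), tracheally cannulated and breathed spontaneously. Drug was given po 15 and 30 min before a 1 mg ovalbumin iv (jugular) challenge. Survival was scored over 10 min, giving the po dose that prevents death in 50% of animals.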

Experiment [3] deals with Rattus norvegicus. The experiment in a line: Antiallergic activity in iv dosed rat assessed as inhibition of ovalbumin-induced passive cutaneous anaphylaxis. In kind it is functional. Particulars: for ED50: Rattus norvegicus, iv, read-out: ID50 (the source's name). Summed up: (§2)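 Rats were passively sensitized by intradermal injection of antiserum dilutions on the back. 48 h later they received 1 mg ovalbumin iv in 1 mL saline with 0.25% Evans Blue. Compound was dissolved in the antigen solution, using a slight molar excess of sodium bicarbonate if needed, and given with it. Mean orthogonal spot diameter was read on reflected dorsal skin. Percent inhibition was taken against the extrapolated base value. n=5 per group; Student's t test, p≤0.05.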

Experiment [4] deals with Rattus norvegicus. The experiment in a line: Antiallergic activity in po dosed rat allergic bronchoconstriction model assessed as reduction in respiratory flow rate administered 15 to 30 mins prior to ovalbumin challenge measured after 10 mins. In kind it is functional. The essentials:
(§3)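 Rats were immunized im with 1 mg ovalbumin on alumina, three times on alternate days. On day 8, 9 or 10 they were anesthetized with pentobarbital 60 mg/kg ip, tracheally cannulated and allowed to breathe spontaneously via a pneumotachograph. Drug was given orally 15 and 30 min before iv jugular 1 mg ovalbumin. Fall in respiratory flow rate and 10-min survival were recorded. Value is the mg/kg po dose inhibiting a 40% flow reduction.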

Experiment [5] is described as follows: Antiallergic activity in rat peritoneal mast cells assessed as inhibition of ovalbumin-induced histamine release after 15 mins. In kind it is functional, cell-based. The settings on record: Mast cell, 0.25 h. The essentials: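 Rat peritoneal mast cells were passively sensitized with the PCA antiserum, washed, and resuspended in Hank's balanced salt solution containing ovalbumin 20 mcg/mL plus drug. After 15 min at 37 °C, histamine released into the supernatant was measured fluorometrically. Value is the concentration giving 50% inhibition.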

The subject of experiment [6] is Rattus norvegicus. The experiment in a line: Antiallergic activity in rat assessed as inhibition of ovalbumin-induced passive cutaneous anaphylaxis at 10 mg/kg, ip measured after 14 days. In kind it is functional. Particulars: route intraperitoneal.
Experiment [7] has as its system Rattus norvegicus. The experiment in a line: Antiallergic activity in rat assessed as inhibition of ovalbumin-induced passive cutaneous anaphylaxis at 0.5 mg/kg, iv measured after 14 days. In kind it is functional. Summed up:
as §2

Experiment [8] relates to Rattus norvegicus. The experiment in a line: Antiallergic activity in po dosed rat allergic bronchoconstriction model assessed as reduction in respiratory flow rate administered 15 to 30 mins prior to ovalbumin challenge measured after 10 mins relative to doxantrazole. In kind it is functional. Summed up: as §3
The test system of experiment [9] is Rattus norvegicus. The experiment in a line: Antiallergic activity in po dosed rat assessed as inhibition of ovalbumin-induced passive cutaneous anaphylaxis relative to doxantrazole. In kind it is functional. The essentials: as §1
The species entered for the next experiment is Cavia porcellus. The experiment in a line: Antagonist activity at histamine receptor in guinea pig ileum assessed as reduction in histamine-induced contractions up to 0.1 mM. In kind it is tissue-based.
For experiment [10], the system named is Rattus norvegicus. The experiment in a line: Antiallergic activity in rat assessed as inhibition of ovalbumin-induced passive cutaneous anaphylaxis at 0.5 mg/kg, iv measured after 14 days relative to cromolyn sodium. In kind it is functional. The essentials:
as §2

For experiment [11], the system named is Rattus norvegicus. Briefly: Antiallergic activity in po dosed rat allergic bronchoconstriction model assessed as survival from death by bronchoconstriction administered 15 to 30 mins prior to ovalbumin challenge measured after 10 mins relative to doxantrazole. In kind it is functional.
In experiment [12] the test system is Rattus norvegicus. The experiment in a line: Antiallergic activity in rat assessed as inhibition of ovalbumin-induced passive cutaneous anaphylaxis at 0.5 mg/kg, iv measured after 14 days relative to doxantrazole. In kind it is functional. The essentials:
as §2

In experiment [13] the test system is Rattus norvegicus. Briefly: Antiallergic activity in rat assessed as inhibition of ovalbumin-induced passive cutaneous anaphylaxis at 1 mg/kg, iv measured after 14 days. In kind it is functional. Summed up: as §2

`O=C1c2ccccc2S(=O)(=O)c2cc(-c3nn[nH]n3)ccc21` [DOXANTRAZOLE]: the ED50 was 5 mg/kg in the experiment on Rattus norvegicus [1], 125 mg/kg with Rattus norvegicus [2] and 1.5 mg/kg with Rattus norvegicus [3]. Moreover, the ID100 with Rattus norvegicus [3] stood at 10 mg/kg. Also, the ID40 with Rattus norvegicus [4] is 43 mg/kg. For the same molecule, the half-inhibitory concentration (IC50) in experiment [5] is 0.48 µM.
`Cc1ccc2c(=O)n3cc(C(=O)O)ccc3nc2c1`: in the experiment with Rattus norvegicus [6], the inhibition in vivo at 10 mg/kg amounted to 54%.
In the case of `C=CCOc1ccc2nc3ccc(C(=O)O)cn3c(=O)c2c1`, the ED50 in the experiment with Rattus norvegicus [1] was more than 1 mg/kg.
For the molecule `O=C(O)c1ccc2nc3ccc(OCCO)cc3c(=O)n2c1`, in the experiment on Rattus norvegicus [1], the ED50 was more than 1 mg/kg.
Turning to `O=C(O)c1ccc2nc3cc(Cl)ccc3c(=O)n2c1`, the ED50 in the experiment on Rattus norvegicus [1] was found to be 5 mg/kg.
For the molecule `O=C(O)c1ccc2nc3ccc(O)cc3c(=O)n2c1`, the ED50 with Rattus norvegicus [1] is 5 mg/kg; with Rattus norvegicus [3], 0.05 mg/kg. The inhibition in vivo at 0.5 mg/kg in the experiment on Rattus norvegicus [7] was determined as 100%.
For `CCOc1ccc2nc3ccc(C(=O)O)cn3c(=O)c2c1`, the ED50 in the experiment on Rattus norvegicus [1] was more than 1 mg/kg.
`O=C(O)c1ccc2nc3cc(O)c(O)cc3c(=O)n2c1`: the ED50 with Rattus norvegicus [1] was more than 1 mg/kg.
Regarding `O=C([O-])c1cc(=O)c2c(OCC(O)COc3cccc4oc(C(=O)[O-])cc(=O)c34)cccc2o1.[Na+].[Na+]` [CROMOLYN SODIUM], in the experiment with Rattus norvegicus [1], the ID50 result was “inactive”. Moreover, the ED50 in the experiment on Rattus norvegicus [3] came to 1 mg/kg. Moreover, in [5], the half-inhibitory concentration (IC50) was determined as 6.5 µM.
On to `Cc1ccc2nc3ccc(C(=O)O)cn3c(=O)c2c1`, for which the ED50 stood at 0.75 mg/kg with Rattus norvegicus [1], 12.5 mg/kg in the experiment on Rattus norvegicus [2] and 0.05 mg/kg in the experiment on Rattus norvegicus [3]. Besides, the “fold change (FC)” value in the experiment on Rattus norvegicus [8] is on record as 4.6; with Rattus norvegicus [9], 4; with Rattus norvegicus [10], 30; in the experiment with Rattus norvegicus [11], 10; in the experiment on Rattus norvegicus [12], 30. In addition, the ID100 in the experiment with Rattus norvegicus [3] amounted to 2.5 mg/kg. Besides, in the experiment with Rattus norvegicus [4], the ID40 worked out at 9.3 mg/kg. Moreover, in the experiment on Rattus norvegicus [7], the inhibition in vivo at 0.5 mg/kg came to 100%. The inhibition result in the experiment filed under Cavia porcellus was “inactive”. Also, the half-inhibitory concentration (IC50) in experiment [5] was 0.94 µM.
Consider `O=C(O)c1ccc2nc3cc4c(cc3c(=O)n2c1)OCO4`, for which the inhibition in vivo at 0.5 mg/kg in the experiment on Rattus norvegicus [7] worked out at 30%.
With `O=C(O)c1ccc2nc3ccc(Cl)cc3c(=O)n2c1`, the inhibition in vivo at 0.5 mg/kg with Rattus norvegicus [7] amounted to 40%.
`COc1ccc2c(=O)n3cc(C(=O)O)ccc3nc2c1`: the ED50 with Rattus norvegicus [1] is more than 2 mg/kg. Also, the inhibition in vivo at 1 mg/kg in the experiment with Rattus norvegicus [13] is 100%.
Take `Cc1cc2nc3ccc(C(=O)O)cn3c(=O)c2cc1C`: the ED50 in the experiment with Rattus norvegicus [1] amounted to 2 mg/kg. Also, in the experiment on Rattus norvegicus [7], the inhibition in vivo at 0.5 mg/kg was 25%.
Taken in the same sequence, the figures for `CCCOc1ccc2nc3ccc(C(=O)O)cn3c(=O)c2c1` were 2 mg/kg and 100%.
Consider `Cl.O=C(O)c1ccc2nc3ccccc3c(=O)n2c1`, for which the ED50 with Rattus norvegicus [1] came out at 2.5 mg/kg; in the experiment on Rattus norvegicus [3] it was 0.5 mg/kg. Moreover, in the experiment with Rattus norvegicus [7], the inhibition in vivo at 0.5 mg/kg came out at 45%.
For the molecule `O=C(O)c1ccc2nc3cc(O)ccc3c(=O)n2c1`, the inhibition in vivo at 0.5 mg/kg in the experiment on Rattus norvegicus [7] was 36%.
As to `CCCCOc1ccc2nc3ccc(C(=O)O)cn3c(=O)c2c1`, the ED50 in the experiment with Rattus norvegicus [1] is more than 2 mg/kg. For the same molecule, the inhibition in vivo at 0.5 mg/kg in the experiment on Rattus norvegicus [7] was determined as 88%.
For `O=C(O)c1ccc2nc3ccc(Br)cc3c(=O)n2c1`, in the experiment on Rattus norvegicus [1], the ED50 came out at 1 mg/kg. Further, the inhibition in vivo at 0.5 mg/kg in the experiment on Rattus norvegicus [7] came to 34%.
On to `COc1ccc2nc3ccc(C(=O)O)cn3c(=O)c2c1`, for which the ED50 in the experiment on Rattus norvegicus [1] was determined as 0.5 mg/kg; in the experiment on Rattus norvegicus [3], 0.05 mg/kg. Besides, in the experiment with Rattus norvegicus [7], the inhibition in vivo at 0.5 mg/kg stood at 100%.
As to `COc1cc2nc3ccc(C(=O)O)cn3c(=O)c2cc1OC`, the figures for the ED50 in the experiment with Rattus norvegicus [1] and in the experiment with Rattus norvegicus [3] were 10 mg/kg and 0.05 mg/kg, respectively. Also, the inhibition in vivo at 0.5 mg/kg in the experiment with Rattus norvegicus [7] was 100%.

A word on the IC50: it is the point on the concentration scale where inhibition reaches its midpoint. As usually defined, the inhibition in vivo is the relative decrease from the control value, in per cent.
